In ChEMBL document CHEMBL5303300, “EUbOPEN Chemogenomics Library - Multiplex” (2023):
Values joined by “and” are separate entries in the source; they are usually repeats but may differ in a detail not shown here. Equal entries are not always repeated.

System: U2OS
Assay: Multiplex assay against U2OS
Assay type: toxicity, cell-based
Details: human, number of replicates 2
Outline: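 Cells were classed with CellPathfinder machine-learning gating, first as Hoechst high-intensity objects or normal cells, then (normal cells) as healthy, pyknosed or fragmented nuclei, and finally (pyknosed cells) as mitotic or apoptotic. Staining of live cells at seeding used Hoechst33342, BioTracker Green Microtubule Cytoskeleton Dye, MitoTracker Red and Annexin V Alexa Fluor 680, with imaging on a CQ1 microscope at 37°C and 5% CO2 after compound addition. Tubulin, mitochondrial-mass and membrane-permeability phenotypes are per cents of healthy-nucleus cells.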

[1] = 12 h, 1 µM, compound concentration 1 uM
[2] = 12 h, 10 µM, compound concentration 10 uM
[3] = 24 h, 1 µM, compound concentration 1 uM
[4] = 24 h, 10 µM, compound concentration 10 uM
[5] = 48 h, 1 µM, compound concentration 1 uM
[6] = 48 h, 10 µM, compound concentration 10 uM

CS(=O)(=O)c1ccc(NC(=O)c2cccc(COc3ccc(Br)cc3CNCCO)c2)c(Cl)c1.O=CO
Population Apoptotic (%) [1]: 80% and 76% | Population Fragmented Nuclei (%) [1]: 11% | Population Healthy Nuclei (%) [1]: 76% and 84% | Population Hoechst High Intensity Objects (%) [1]: 0% | Population Mitotic Cells (%) [1]: 20% and 24% | Population Apoptotic (%) [2]: 85% and 71% | Population Healthy Nuclei (%) [2]: 50% and 72% | Population Hoechst High Intensity Objects (%) [2]: 0% | Population Apoptotic (%) [3]: 50% and 79% | Population Fragmented Nuclei (%) [3]: 7% and 3% | Population Healthy Nuclei (%) [3]: 69% and 78% | Population Hoechst High Intensity Objects (%) [3]: 0% | Population Mitotic Cells (%) [3]: 50% and 20% | Population Apoptotic (%) [4]: 77% | Population Healthy Nuclei (%) [4]: 33% and 65% | Population Hoechst High Intensity Objects (%) [4]: 0% | Population Mitotic Cells (%) [4]: 46% and 22% | Population Apoptotic (%) [5]: 83% and 87% | Population Fragmented Nuclei (%) [5]: 7% | Population Healthy Nuclei (%) [5]: 67% and 79% | Population Hoechst High Intensity Objects (%) [5]: 0% | Population Apoptotic (%) [6]: 100% and 94% | Population Healthy Nuclei (%) [6]: 23% and 57% | Population Hoechst High Intensity Objects (%) [6]: 0% | Population Mitotic Cells (%) [6]: 0% and 5%

OC(c1ccc(-c2ccc(CN3CCN(Cc4ccncc4)CC3)cc2)c(F)c1)(C(F)(F)F)C(F)(F)F
Population Hoechst High Intensity Objects (%) [1]: 0% | Population Mitochondria Different-Phenotype (%) [1]: 0% and 1% | Population Normal (%) [1]: 100% | Population Pyknosed Nuclei (%) [1]: 14% and 9% | Population Tubulin-Different-Phenotype (%) [1]: 100% and 87% | Population Apoptotic (%) [2]: 50% and 40% | Population Healthy Nuclei (%) [2]: 80% and 50% | Population Hoechst High Intensity Objects (%) [2]: 0% | Population Mitochondria Different-Phenotype (%) [2]: 3% and 0% | Population Mitotic Cells (%) [2]: 50% and 60% | Population Normal (%) [2]: 100% | Population Pyknosed Nuclei (%) [2]: 15% and 17% | Population Hoechst High Intensity Objects (%) [3]: 0% | Population Membrane Permeable-Phenotype (%) [3]: 0% | Population Mitochondria Different-Phenotype (%) [3]: 0% | Population Mitotic Cells (%) [3]: 100% and 42% | Population Normal (%) [3]: 100% and 99% | Population Pyknosed Nuclei (%) [3]: 20% and 9% | Population Apoptotic (%) [4]: 53% and 57% | Population Healthy Nuclei (%) [4]: 79% and 54% | Population Hoechst High Intensity Objects (%) [4]: 0% | Population Mitochondria Different-Phenotype (%) [4]: 2% and 0% | Population Mitotic Cells (%) [4]: 46% and 42% | Population Normal (%) [4]: 99% and 100% | Population Pyknosed Nuclei (%) [4]: 14% and 18% | Population Tubulin-Different-Phenotype (%) [4]: 50% and 25% | Population Hoechst High Intensity Objects (%) [5]: 0% | Population Membrane Permeable-Phenotype (%) [5]: 0% and 1% | Population Mitochondria Different-Phenotype (%) [5]: 0% | Population Normal (%) [5]: 100% | Population Pyknosed Nuclei (%) [5]: 0% and 5% | Population Apoptotic (%) [6]: 54% and 58% | Population Healthy Nuclei (%) [6]: 84% and 56% | Population Hoechst High Intensity Objects (%) [6]: 0% and 1% | Population Membrane Permeable-Phenotype (%) [6]: 3% and 10% | Population Mitochondria Different-Phenotype (%) [6]: 2% and 3% | Population Mitotic Cells (%) [6]: 45% and 41% | Population Normal (%) [6]: 100% and 98% | Population Pyknosed Nuclei (%) [6]: 11% and 23%
